≈ marks a conversion by molar mass, not a printed value. Calls of active or inactive are those of the source. No cut-off for these calls is given here.
Key:
[1] = tested on: HL-60(TB); assay: Growth inhibition of human HL-60(TB) cells at 10 uM incubated for 48 hrs by sulforhodamine B assay; type: functional, cell-based
Method in brief: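 NCI 60-line single-dose screen at 10 μM, 48 h. Cells in RPMI-1640 with 5% FBS and 2 mM L-glutamine at 37 °C, 5% CO2. Growth measured by TCA fixation and SRB staining (515 nm), relative to time-zero and untreated control wells.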

[2] = tested on: K562; assay: Growth inhibition of human K562 cells at 10 uM incubated for 48 hrs by sulforhodamine B assay; type: functional, cell-based
Method in brief: (§1)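 NCI 60-line panel, single 10 μM dose. Cells were grown in RPMI-1640 with 5% FBS and 2 mM L-glutamine and pre-incubated 24 h before compound addition (DMSO stock). Exposure was 48 h at 37 °C, 5% CO2. Cells were fixed with cold TCA (10% final), stained with 0.4% SRB, bound dye dissolved in 10 mM Tris base, A515 read. Growth was taken relative to time-zero and untreated control plates.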

[3] = tested on: MOLT-4; assay: Growth inhibition of human MOLT4 cells at 10 uM incubated for 48 hrs by sulforhodamine B assay; type: functional, cell-based; method in brief: as §1
[4] = tested on: A549; assay: Growth inhibition of human A549/ATCC cells at 10 uM incubated for 48 hrs by sulforhodamine B assay; type: functional, cell-based
Method in brief: (§2)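 NCI 60-cell-line screen at a single 10 µM dose. Cells in RPMI-1640 with 5% FBS and 2 mM L-glutamine, pre-incubated 24 h, then treated for 48 h at 37 °C. TCA fixation, sulforhodamine B staining, absorbance at 515 nm. Percentage growth calculated against time-zero and untreated controls.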

[5] = tested on: HOP-92; assay: Growth inhibition of human HOP92 cells at 10 uM incubated for 48 hrs by sulforhodamine B assay; type: functional, cell-based; method in brief: as §1
[6] = tested on: NCI-H226; assay: Growth inhibition of human NCI-H226 cells at 10 uM incubated for 48 hrs by sulforhodamine B assay; type: functional, cell-based; method in brief: as §1
[7] = tested on: NCI-H23; assay: Growth inhibition of human NCI-H23 cells at 10 uM incubated for 48 hrs by sulforhodamine B assay; type: functional, cell-based; method in brief: as §1
[8] = tested on: NCI-H322M; assay: Growth inhibition of human NCI-H322M cells at 10 uM incubated for 48 hrs by sulforhodamine B assay; type: functional, cell-based; method in brief: as §1
[9] = tested on: NCI-H522; assay: Growth inhibition of human NCI-H522 cells at 10 uM incubated for 48 hrs by sulforhodamine B assay; type: functional, cell-based; method in brief: as §1
[10] = tested on: HCT-116; assay: Growth inhibition of human HCT116 cells at 10 uM incubated for 48 hrs by sulforhodamine B assay; type: functional, cell-based; method in brief: as §2
[11] = tested on: SF-268; assay: Growth inhibition of human SF268 cells at 10 uM incubated for 48 hrs by sulforhodamine B assay; type: functional, cell-based; method in brief: as §1
[12] = tested on: MDA-MB-435; assay: Growth inhibition of human MDA-MB-435 cells at 10 uM incubated for 48 hrs by sulforhodamine B assay; type: functional, cell-based; method in brief: as §1
[13] = tested on: SK-MEL-28; assay: Growth inhibition of human SK-MEL-28 cells at 10 uM incubated for 48 hrs by sulforhodamine B assay; type: functional, cell-based
Method in brief: (§3)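 NCI-60 single-dose screen at 10 µM for 48 h. Cells were grown in RPMI-1640 with 5% FBS and 2 mM L-glutamine and preincubated 24 h before compound. Time-zero plates were TCA-fixed at compound addition. After exposure, cells were TCA-fixed, stained with SRB and read at 515 nm. Percentage growth was calculated against time-zero and untreated-control absorbances.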

[14] = tested on: UACC-62; assay: Growth inhibition of human UACC62 cells at 10 uM incubated for 48 hrs by sulforhodamine B assay; type: functional, cell-based; method in brief: as §3
[15] = tested on: IGROV-1; assay: Growth inhibition of human IGROV1 cells at 10 uM incubated for 48 hrs by sulforhodamine B assay; type: functional, cell-based; method in brief: as §1
[16] = tested on: OVCAR-3; assay: Growth inhibition of human OVCAR3 cells at 10 uM incubated for 48 hrs by sulforhodamine B assay; type: functional, cell-based; method in brief: as §1
[17] = tested on: OVCAR-4; assay: Growth inhibition of human OVCAR4 cells at 10 uM incubated for 48 hrs by sulforhodamine B assay; type: functional, cell-based; method in brief: as §1
[18] = tested on: SK-OV-3; assay: Growth inhibition of human SKOV3 cells at 10 uM incubated for 48 hrs by sulforhodamine B assay; type: functional, cell-based; method in brief: as §3
[19] = tested on: MDA-MB-231; assay: Growth inhibition of human MDA-MB-231 cells at 10 uM incubated for 48 hrs by sulforhodamine B assay; type: functional, cell-based; method in brief: as §1
[20] = tested on: Hs-578T; assay: Growth inhibition of human Hs578T cells at 10 uM incubated for 48 hrs by sulforhodamine B assay; type: functional, cell-based; method in brief: as §1
[21] = tested on: T47D; assay: Growth inhibition of human T47D cells at 10 uM incubated for 48 hrs by sulforhodamine B assay; type: functional, cell-based; method in brief: as §3
[22] = tested on: Cryptococcus neoformans; assay: Antifungal activity against Cryptococcus neoformans ATCC 32264 incubated for 48 hrs under dark condition by broth microdilution method; type: functional; details: ATCC 32264, 48 h
Method in brief: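 CLSI M27-A3 broth microdilution in RPMI-1640, DMSO ≤1%, compounds at 250-0.98 µg/mL final. Inoculum 1-5 × 10^3 CFU/mL. Incubated 48 h at 30 °C in a moist dark chamber, read at OD405. MIC80 and MIC50 taken from % inhibition dose-response curves (mean ± SEM, triplicate). Amphotericin B was the positive control.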

[23] = tested on: Candida albicans; assay: Growth inhibition of Candida albicans ATCC 10231 at 15.62 ug/ml incubated for 48 hrs under dark condition by broth microdilution method relative to control; type: functional; details: ATCC 10231, 48 h, read-out: GI
Method in brief: (§4)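 CLSI M27-A3 broth microdilution in RPMI-1640, DMSO ≤1%. Inoculum 1-5 × 10^3 CFU/mL. Incubated 48 h at 30 °C, dark. % inhibition = 100 − (OD405 test − sterility control)/(OD405 growth control − sterility control), with growth and sterility control wells. Triplicate.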

[24] = tested on: Cryptococcus neoformans; assay: Growth inhibition of Cryptococcus neoformans ATCC 32264 at 250 ug/ml incubated for 48 hrs under dark condition by broth microdilution method relative to control; type: functional; details: ATCC 32264, 48 h, read-out: GI; method in brief: as §4
[25] = tested on: Escherichia coli; assay: Antibacterial activity against Escherichia coli ATCC 25922 after 24 hrs by resazurin dye based microdilution assay; type: functional; details: ATCC 25922, 24 h
Method in brief: (§5)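 MIC taken as the lowest concentration giving visible inhibition and/or by resazurin (1 mg/mL). Gentamicin was the control. Run in duplicate, repeated at least three times.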

[26] = tested on: Pseudomonas aeruginosa; assay: Antibacterial activity against Pseudomonas aeruginosa ATCC 27853 after 24 hrs by resazurin dye based microdilution assay; type: functional; details: ATCC 27853, 24 h; method in brief: as §5
[27] = tested on: Trypanosoma cruzi; assay: Antitrypanosomal activity against Trypanosoma cruzi Tulahuen intracellular amastigote harboring LacZ infected in human U937 cells after 72 hrs by CPRG/Nonidet reagent based spectrophotometric method; type: functional, cell-based; details: U-937, 72 h
Method in brief: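 U-937 cells at 2.5 × 10^5 cells/mL in RPMI-1640 with 10% serum and 0.1 µg/mL PMA were infected with β-galactosidase-transfected Tulahuen epimastigotes at 5 parasites per cell. Infected cells were exposed to 50, 12.5, 3.125 and 0.78 µg/mL for 72 h. CPRG (100 uM) and 0.1% Nonidet P-40 were added for 3 h, read at 570 nm. EC50 by Probit. Triplicate, at least two experiments; benznidazole as reference.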

Row | SMILES | growth inhibition (GI) [1] | growth inhibition (GI) [2] | growth inhibition (GI) [3] | growth inhibition (GI) [4] | growth inhibition (GI) [5] | growth inhibition (GI) [6] | growth inhibition (GI) [7] | growth inhibition (GI) [8] | growth inhibition (GI) [9] | growth inhibition (GI) [10] | growth inhibition (GI) [11] | growth inhibition (GI) [12] | growth inhibition (GI) [13] | growth inhibition (GI) [14] | growth inhibition (GI) [15] | growth inhibition (GI) [16] | growth inhibition (GI) [17] | growth inhibition (GI) [18] | growth inhibition (GI) [19] | growth inhibition (GI) [20] | also measured
1 | COc1ccc(C2=NN(C=O)C(c3cccc(Nc4ccnc5cc(Cl)ccc45)c3)C2)cc1 (configuration not stated) | Active | Active | Active | Active | Active | Active | Active | Active | Active | Active | Active | Active | Active | Active | Active | Active | Active | Active | Active | Active | growth inhibition (GI) [21]: Active; MIC50 [22]: 125 µg/mL (≈ 274 µM); MIC80 [22]: ≥ 250 µg/mL; inhibition of growth at 15.62 µg/mL [23]: 12.9%; inhibition of growth at 250 µg/mL [24]: 55.4%; MIC [25]: > 1000 µg/mL; MIC [26]: > 1000 µg/mL; EC50 [27]: > 0.15 µg/mL
2 | O=CN1N=C(c2ccc(Cl)cc2)CC1c1cccc(Nc2ccnc3cc(Cl)ccc23)c1 (configuration not stated) | Active | Active | Active | Active | Active | Active | Active | Active | Active | Active | Active | Active | Active | Active | Active | Active | Active | Active | Active | Active | growth inhibition (GI) [21]: Active; MIC50 [22]: 31.2 µg/mL (≈ 67.7 µM); MIC80 [22]: ≥ 250 µg/mL; inhibition of growth at 15.62 µg/mL [23]: 22.7%; inhibition of growth at 250 µg/mL [24]: 79.9%; MIC [25]: > 1000 µg/mL; MIC [26]: > 1000 µg/mL; EC50 [27]: 0.7 µg/mL (≈ 1.52 µM)
3 | COc1cc(C(=O)/C=C/c2cccc(Nc3ccnc4cc(Cl)ccc34)c2)cc(OC)c1OC | Active | Active | Active | Active | Active | Active | Active | Active | Active | Active | Active | Active | Active | Active | Active | Active | Active | Active | Active | Active | growth inhibition (GI) [21]: Active; MIC50 [22]: ≥ 250 µg/mL; MIC80 [22]: ≥ 250 µg/mL; inhibition of growth at 15.62 µg/mL [23]: 4.77%; inhibition of growth at 250 µg/mL [24]: 7.12%; MIC [25]: > 1000 µg/mL; MIC [26]: > 1000 µg/mL; EC50 [27]: 1.09 µg/mL (≈ 2.3 µM)
4 | COc1ccc(C(=O)/C=C/c2cccc(Nc3ccnc4cc(Cl)ccc34)c2)cc1 | Active | Active | Active | Active | Active | Active | Active | Active | Active | Active | Active | Active | Active | Active | Active | Active | Active | Active | Active | Active | growth inhibition (GI) [21]: Active; MIC50 [22]: ≥ 250 µg/mL; MIC80 [22]: ≥ 250 µg/mL; inhibition of growth at 15.62 µg/mL [23]: 26.8%; inhibition of growth at 250 µg/mL [24]: 46.1%; MIC [25]: > 1000 µg/mL; MIC [26]: > 1000 µg/mL; EC50 [27]: 3.29 µg/mL (≈ 7.93 µM)
